Assay results collected from several papers.
Compare with care: the assays were run in different laboratories.
Observed: cell growth or viability

Structure (SMILES) | cell line | assay | setting | IC50 [nM]
COc1cc(C(=O)c2nc(-c3cccc4[nH]ccc34)c[nH]2)cc(OC)c1OC | PC-3 | MTS | 72 h | ~1.3
COc1c(C)c2c(c(O)c1C/C=C(\C)CCC(=O)O)C(=O)OC2 | JIMT-1 | – | – | 1150
CC[C@H](C)[C@H](NC(=O)[C@H](CCCCN)NC(=O)[C@H](CCCCN)NC(=O)[C@H](CC(C)C)NC(=O)[C@H](CC(C)C)NC(=O)[C@H](CCCCN)NC(=O)[C@H](CCCCN)NC(=O)[C@H](CC(C)C)NC(=O)[C@H](CCCCN)NC(=O)[C@H](CCCCN)NC(=O)[C@@H](N)CC(C)C)C(=O)N[C@@H](CCCCN)C(=O)N[C@@H](CCCNC(=N)N)C(N)=O | A549 | MTT | 24 h | > 500000
N.N.[Cl][Pt][Cl] | WSU-NHL | ATP luminescence | 72 h | 1180
CC(C)C[C@H](NC(=O)[C@H](CCCCN)NC(=O)[C@H](Cc1c[nH]c2ccccc12)NC(=O)[C@H](Cc1c[nH]c2ccccc12)NC(=O)[C@H](CCCNC(=N)N)NC(=O)[C@H](Cc1c[nH]c2ccccc12)NC(=O)[C@H](Cc1c[nH]cn1)NC(=O)[C@@H](N)CCCNC(=N)N)C(=O)N[C@@H](Cc1c[nH]cn1)C(=O)N[C@@H](Cc1c[nH]c2ccccc12)C(=O)N[C@@H](CCCNC(=N)N)C(=O)N[C@@H](CCC(=O)O)C(=O)N[C@@H](Cc1c[nH]c2ccccc12)C(N)=O | A549 | MTT | 24 h | 71000
COc1cc(C(=O)c2nc(-c3ccc4[nH]ccc4c3)c[nH]2)cc(OC)c1OC | PC-3 | MTS | 72 h | 27.7
CC[C@@]1(O)C(=O)OCc2c1cc1n(c2=O)Cc2cc3ccccc3nc2-1 | U-251 | SRB | 48 h | 64
O=[N+]([O-])c1ccc(NCCCCCCN=C=S)c2nonc12 | PC-3 | MTT | 24 h | 1000
CC[C@H](C)[C@H](NC(=O)[C@H](CCCNC(=N)N)NC(=O)CNC(=O)[C@H](CCCCN)NC(=O)[C@H](CCCNC(=N)N)NC(=O)[C@H](CCCNC(=N)N)NC(=O)[C@H](CC(C)C)NC(=O)[C@H](CCC(N)=O)NC(=O)CNC(=O)[C@H](CCCCN)NC(=O)[C@@H](N)CCSC)C(=O)N[C@@H](CCCNC(=N)N)C(N)=O | A549 | MTT | 24 h | > 500000
CC(=N)S | NIH3T3 | – | 96 h, 3D culture | 332000
N.N.[Cl][Pt][Cl] | A549 | MTT | 48 h | 5550
N.N.[Cl][Pt][Cl] | NIH3T3 | – | 96 h | 6780
COc1cc(C(=O)c2nc(-c3c[nH]c4ccccc34)c[nH]2)cc(OC)c1OC | PC-3 | MTS | 72 h | 71.1
CC(C)[C@H](NC(=O)[C@H](CCCCN)NC(=O)[C@H](Cc1c[nH]c2ccccc12)NC(=O)[C@H](Cc1c[nH]c2ccccc12)NC(=O)[C@H](CCCNC(=N)N)NC(=O)[C@H](Cc1c[nH]c2ccccc12)NC(=O)[C@H](Cc1c[nH]cn1)NC(=O)[C@@H](N)CCCNC(=N)N)C(=O)N[C@@H](Cc1c[nH]cn1)C(=O)N[C@@H](Cc1c[nH]c2ccccc12)C(=O)N[C@@H](CCCNC(=N)N)C(=O)N[C@@H](CCC(=O)O)C(=O)N[C@@H](Cc1c[nH]c2ccccc12)C(N)=O | A549 | MTT | 24 h | > 500000
S=P1(c2ccccc2)CCCCC1 | PC-3 | MTT | 72 h | > 100000
